From PubChem BioAssay
Only some compounds are listed: those with a hit (about 2% of all), similar ones and a draw of the others.
LEDGF integ inh: blocks HIV-1 LEDGF/p75-dependent DNA integration; hit rate 0.64% among 370,000; TR-FRET IN-LEDGF/p75 DNA integration, Eu/Cy5; AID 743269; inhibition, % at 3.7 µM;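 active means inhibition above the screen-wide mean plus 3 SD, cut at about 13% in these data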;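 further: signal is the Cy5 over europium emission ratio at 671 and 618 nm; 0% = plate median of compound wells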
TDP2 absorb: TDP2 (human) inhibition, absorbance primary screen; O95551; recombinant TDP2, T5PNP hydrolysis, p-nitrophenol absorbance 415 nm; inhibition, % at 12.8 µM; hit rate 0.34% among 370,000; AID 720702;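 active means inhibition above the mean of all tested compounds plus 3 SD, set per campaign, cut at about 25% in these data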;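 further: 0% = DMSO with enzyme and 100% = buffer with substrate but no TDP2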
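test system = human TDP2 enzyme | input = TDP2 enzyme at 120 nM final | medium = 50 mM Tris-HCl pH 7.5 with Mg2+, KCl, DTT, BSA | also added = T5PNP substrate, 5 mM | times = 2 h at 37 °C | technique = epi absorbance | benchmarks = high control without enzyme, low control DMSO plus TDP2 | replication = each compound tested once, singlicate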
ASAP1 inh: inhibitors of human ASAP1 ArfGAP activity; ASAP1-stimulated ARF1 GTP hydrolysis, GDP FP detection; inhibition, % at 16.5 µM; hit rate 0.19% among 360,000;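 further: 0% = vehicle with enzyme and substrate and 100% = no enzyme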
Target sequence (Q9ULH1 325-724 limits assumed): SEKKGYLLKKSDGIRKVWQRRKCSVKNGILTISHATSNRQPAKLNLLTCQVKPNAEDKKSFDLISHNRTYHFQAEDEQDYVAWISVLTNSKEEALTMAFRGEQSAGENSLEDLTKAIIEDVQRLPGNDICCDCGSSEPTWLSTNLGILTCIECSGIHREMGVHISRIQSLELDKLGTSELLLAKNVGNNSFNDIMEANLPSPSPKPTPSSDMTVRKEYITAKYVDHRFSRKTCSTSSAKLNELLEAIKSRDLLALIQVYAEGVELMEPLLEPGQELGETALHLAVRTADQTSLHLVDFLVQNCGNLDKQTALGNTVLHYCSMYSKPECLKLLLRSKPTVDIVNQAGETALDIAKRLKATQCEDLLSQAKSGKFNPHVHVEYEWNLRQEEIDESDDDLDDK
ARFGAP1 inhibitor: inhibits rat ARF GTPase activating protein 1 | Q62848 | Arfgap1-stimulated ARF1 GTP hydrolysis, GDP FP detection | inhibition, % at 16.5 µM | hit rate 0.26% among 360,000 | AID 651572;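 active means inhibition above a per-plate limit, mean inhibition of low control wells plus 3 SD, cut at about 25% in these data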;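 further: 0% = DMSO wells with enzyme and 100% = wells lacking Arfgap1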
Target sequence (Q62848 1-136 limits assumed): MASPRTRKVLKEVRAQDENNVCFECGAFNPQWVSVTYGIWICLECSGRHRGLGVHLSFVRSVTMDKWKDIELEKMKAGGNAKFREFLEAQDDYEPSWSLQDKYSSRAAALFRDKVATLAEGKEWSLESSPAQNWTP
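system = rat Arfgap1 catalytic domain, aa 1-136 | technique = FP, GDP Alexa 633 tracer displaced from anti-GDP antibody, 620/688 nm | compound = one concentration, 16.5 µM, DMSO 1.26% | medium = HEPES-based buffer, pH 7.5 | timing = compound-enzyme preincubation 20 min, reaction 120 min, detection 60 min, 25 °C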
MBD2 DNA inh: inhibitors of human MBD2 binding to methylated oligonucleotide; hit rate 0.31% among 370,000; inhibition, % at 4.4 µM; Q9UBB5; TR-FRET; in the data active means inhibition above about 13%
UHRF1 binding: UHRF1 methyl-DNA binding inhibition | AID 687016 | UHRF1 binding to methylated oligo, TR-FRET | inhibition, % at 4.4 µM | Q96T88 | hit rate 0.75% among 370,000; in the data active means inhibition above about 21%;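 further: UHRF1 SRA domain binding a hemimethylated CpG hairpin DNA probe; 0% = median of test compound wells and 100% = reference inhibitor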
ARFGAP1 confirm: confirmation of rat ARFGAP1 inhibitors; shares compounds with ARFGAP1 inhibitor; ARFGAP1-stimulated ARF1 GTP hydrolysis, GDP tracer FP; AID 651608; inhibition, % at 16.5 µM; hit rate 30% among 890;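 active means average inhibition over triplicates above the hit cutoff set in the earlier primary screen, cut at about 25% in these data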;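 further: 0% = Arfgap1 plus ARF1-GTP with DMSO and 100% = wells lacking Arfgap1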
UHRF1 ctr MBD2: UHRF1 methyl-oligo binding inhibition as MBD2 counter-screen; hit rate 25% among 1,000; shares compounds with MBD2 DNA inh; inhibition, % at 4.4 µM; AID 720530; UHRF1 binding to methylated oligonucleotide, TR-FRET; in the data active means inhibition above about 21%;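 further: UHRF1 SRA domain binding a labeled hemimethylated CpG hairpin DNA; 0% = vehicle only and 100% = reference inhibitor with vehicle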
MBD2 DBD conf: confirmation of human MBD2-DBD methylated oligonucleotide binding inhibitors. shares compounds with MBD2 DNA inh. TR-FRET MBD2-DBD binding to methylated oligonucleotide. inhibition, % at 4.4 µM. hit rate 26% among 1,000. AID 720531; in the data active means inhibition above about 14%
TDP2 inh conf: confirmation of human TDP2 inhibitors. shares compounds with TDP2 absorb. recombinant human TDP2, absorbance read-out. inhibition, % at 12.8 µM. hit rate 22% among 1,100;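 further: 0% = vehicle with enzyme and 100% = no enzyme buffer only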
IN multimer up: counter-screen for LEDGF/p75 integration inhibitors: HIV-1 integrase multimerization activators | activation, % at 7.7 µM | shares compounds with LEDGF integ inh | TR-FRET HIV-1 integrase multimerization, biochemical | hit rate 17% among 2,000; in the data active means activation above about 8.9%
TR-FRET interf: optically interferes with TR-FRET readout in LEDGF counter-screen; 2,000 tested, under 10 active; TR-FRET optical interference counterscreen, HIV-1 IN multimerization; inhibition, % at 7.7 µM; shares compounds with LEDGF integ inh;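 active means inhibition above the mean over all tested compounds plus 3 SD, which no compound reached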;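 further: 0% = integrase with antibodies and DMSO and 100% = antibodies without integrase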
IN-LEDGF confirm: confirmation of HIV-1 LEDGF/p75-dependent integration inhibitors | shares compounds with LEDGF integ inh | TR-FRET LEDGF/p75-dependent HIV-1 integration, biochemical | inhibition, % at 3.7 µM | hit rate 36% among 2,000; in the data active means inhibition above about 14%
The depositor's hits bear a star; / = no result given. Unless noted, no stated cut-off is given here; in the data, active means inhibition above about 25%; inactive means the rest.

SMILES | LEDGF integ inh | TDP2 absorb | ASAP1 inh | ARFGAP1 inhibitor | MBD2 DNA inh | UHRF1 binding | others
Nn1cnnc1N/N=C\c1ccc(-c2ccccc2[N+](=O)[O-])o1 | 38.5* | 65.8* | -5.8 | 27.5* | -3.0 | 11.1 | ARFGAP1 confirm=4.4;TDP2 inh conf=39.0*;IN multimer up=2.4;TR-FRET interf=-8.5;IN-LEDGF confirm=1.2
CCCNC(=O)c1ccc2snnc2c1 | -4.0 | -9.3 | -9.7 | 17.5 | -2.0 | 3.0
COc1ccc2c(c1)C(c1ccc(C)o1)=NNC(c1cccnc1)=N2 | 18.8* | -8.7 | -6.1 | 25.2* | -3.1 | 0.7 | ARFGAP1 confirm=1.4;IN multimer up=0.9;TR-FRET interf=-4.4;IN-LEDGF confirm=-4.3
Fc1ccc(-c2n[nH]c(=S)n2N=Cc2cccc(OCc3ccccc3)c2)cc1 | 4.1 | -5.8 | / | / | 1.1 | -1.3
Cc1ccc(/C=C2/C(=O)c3ccc(C(=O)O)cc3C2=O)o1 | 69.2* | 25.7* | -11.4 | 14.3 | 22.2* | 78.0* | UHRF1 ctr MBD2=40.0*;MBD2 DBD conf=2.4;TDP2 inh conf=24.6*;IN multimer up=24.5*;TR-FRET interf=-87.5;IN-LEDGF confirm=57.6*
COc1cc(/C=C(\C#N)C(=O)NCC2CCCO2)c([N+](=O)[O-])cc1OC (centres undefined) | 7.9 | 17.8 | -17.0 | -14.2 | 13.9* | 20.8* | UHRF1 ctr MBD2=7.4;MBD2 DBD conf=1.8
CCOC(=O)c1cn(-c2ccc([N+](=O)[O-])cc2)c2cc(Cl)c([N+](=O)[O-])cc2c1=O | -2.0 | 6.3 | -6.3 | 1.4 | 0.3 | 0.1
Cc1ccc(/C=C2\Oc3c(ccc(O)c3CN3CCN(CCO)CC3)C2=O)cc1 | -4.7 | -10.8 | 5.5 | 2.1 | -11.4 | -11.5
CN(Cc1ccccc1)C(=O)c1nc[nH]c1C(=O)N(C)Cc1ccccc1 | 16.6* | 2.6 | 4.3 | 26.5* | 2.4 | 0.8 | ARFGAP1 confirm=-3.6;IN multimer up=0.4;TR-FRET interf=-2.0;IN-LEDGF confirm=6.7
COc1ccccc1C(=O)CSc1nnc(-c2ccncc2)n1-c1ccc(Cl)cc1 | 2.5 | -1.0 | / | / | -1.8 | -3.6
Cc1nn(-c2cccc(Cl)c2)c2nc(C(F)(F)F)[nH]c(=O)c12 | 2.3 | 5.2 | -12.4 | -3.0 | -1.1 | -0.3
Cc1ccc(S(=O)(=O)CCC(=O)NCCc2ccc(Cl)cc2)cc1 | 8.5 | -8.3 | -4.0 | -10.2 | 0.4 | -1.6
CC1(C)CCCN(C(=O)c2coc(=O)c(Br)c2)C1 | 21.7* | 6.9 | 8.9 | 4.0 | 17.7* | 62.1* | UHRF1 ctr MBD2=101.1*;MBD2 DBD conf=64.9*;IN multimer up=16.4*;TR-FRET interf=-82.8;IN-LEDGF confirm=65.4*
CCc1ccccc1NC(=O)CC1CS(=O)(=O)CC1CC(=O)Nc1ccccc1CC (centres undefined) | 1.4 | 0.8 | 0.6 | -5.2 | 9.1 | 1.0
C=CCn1c(COc2ccc(Cl)cc2)nnc1SCC(=O)c1ccc(-c2ccccc2)cc1 | -1.1 | -5.9 | / | / | -2.0 | -0.1
COc1ccc(/C=C/C(=O)NCCCNC(=O)/C=C/c2ccc(OC)c(OC)c2)cc1OC | 4.1 | 7.4 | 13.9 | 0.8 | -5.0 | -5.0
